From ChEMBL document CHEMBL4513216, “Probing the Open Global Health Chemical Diversity Library for Multistage-Active Starting Points for Next-Generation Antimalarials” (ACS Infect Dis, 2020)

Experiment: Toxicity liver stage against HepG2, at 10uM
Assay type: cell-based
Parameters: test concentration 10 uM, cell line HepG2-A16-CD81EGFP
Details: human, HepG2-A16-CD81EGFP cells; read-out: INHIBITION
Outline: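 Uninfected HepG2-A16-CD81EGFP cells, 3 × 10^3 per well, 1536-well, plated on prespotted compound at 10 μM final, parasite-free screening media added to match infected plates; puromycin 10 μM positive, DMSO 0.5% negative; run in parallel with 48 h PbLuc assay at 37 °C, 5% CO2; viability by CellTiter-Glo luminescence, normalized to controls.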

Row | SMILES | cytotoxicity at 10 µM [%]
1 | Cc1ccc(N2C(=O)N[C@@H]3CCN(C(=O)C4CC4)[C@@H]3C2=O)cc1 | 3.85
2 | Cc1occc(=O)c1OCc1noc(C(=O)NCC2CC2)n1 | -2.51
3 | CCS(=O)(=O)N1CCN(CC(F)(F)F)CC1 | -1.99
4 | COC1(CNC(=O)NCCOc2ccccc2)CCSC1 (configuration not stated) | -0.572
5 | CCN1C(=O)CC[C@@H]2[C@H]1CCN2S(=O)(=O)c1cccs1 | 0.169
6 | CCOCC(=O)N1CCCC2(CCN(c3ccccc3)C2=O)C1 (configuration not stated) | 2.02
7 | CCCNC(=O)c1cc(-c2ccn(C(C)C)n2)n2ccccc12 | 1.92
8 | CN(C)CC(=O)N1Cc2cc(N(C)C)ccc2C1c1cnco1 (configuration not stated) | -0.757
9 | CNC(=O)[C@@H]1COC[C@H]2CN(C(=O)c3cccc(OC)c3)C[C@H]21 | 12.2
10 | CN1C(=O)CCC12CCCN(C(=O)c1ccoc1)C2 (configuration not stated) | 2.65
11 | Cc1noc(C2(NC(=O)c3cccnc3O)CCCCC2)n1 | -9.83
12 | COCC1CN(C(=O)c2cccn2C)Cc2ncnn2C1 (configuration not stated) | -8.97
13 | CCCn1nnc(NCc2ccc(-c3ccc(Br)cc3)o2)n1 | -4.11
14 | O=C1CNc2ncnc(Nc3cnn(Cc4ccccc4F)c3)c2N1 | 2.27
15 | Cc1nc(NCc2cccnc2)cc(C2COCCN2)n1 (configuration not stated) | 3.78
16 | Cc1cc(C(F)(F)F)nc(C2COCCN2S(C)(=O)=O)n1 (configuration not stated) | -2.6
17 | Cn1ncc2ccc(C3CCCN(Cc4ccsc4)C3)nc21 (configuration not stated) | 8.61
18 | CNC(=O)c1cccc(C2CNCCN2C(=O)c2ccn(C)n2)c1 (configuration not stated) | -4.22
19 | Cc1ccc(C(=O)N2CCCC(c3[nH]ncc3S(C)(=O)=O)C2)s1 (configuration not stated) | -10.6
20 | Cc1ccsc1C(=O)N1CCC(O)(CN2CCc3ccccc3C2)C1 (configuration not stated) | 0.803
21 | Cc1ccc(Oc2nccnc2C2CCN(C(=O)C(C)(C)N)CC2)cc1 | -7.86

Row | SMILES | cytotoxicity at 10 µM [%]
22 | CNc1cncc(C2CCCN2Cc2ccnc(N3CCCC3)n2)n1 (configuration not stated) | -12.1
23 | Cc1nc(CCC(=O)NC2CCC2)cc(C2CCNCC2)n1 | -5.15
24 | COc1ccc(-c2nc(CCNCc3ccncc3)co2)cc1 | -6.11
25 | N#Cc1cccc(S(=O)(=O)NC(=O)C2CC(c3ccccc3)=NO2)c1 (configuration not stated) | 1.85
26 | CC1CN(CC(=O)NCCc2ccccc2)CCN1c1nccs1 (configuration not stated) | -2.79
27 | Cc1ccc(S(=O)(=O)NCCc2nnc[nH]2)c2cccnc12 | -5.93
28 | CCOc1ccc(CNC2CCCN(c3cccnn3)C2)cc1OC (configuration not stated) | -3.92
29 | Cc1nc(CCCNC(=O)c2c(F)cc(F)cc2F)n[nH]1 | -4.31
30 | CC(NC(=O)N1CCCC1)c1ccc(S(N)(=O)=O)cc1 (configuration not stated) | -8.2
31 | CN(C)C(=O)COc1ccccc1CNC1CCc2ncnn2C1 (configuration not stated) | 5.38
32 | COCC(=O)NS(=O)(=O)c1ccc(F)c(F)c1 | -6.49
33 | CS(=O)(=O)CCC(=O)NC(c1ccc(F)cc1)C(F)(F)F (configuration not stated) | -4.44
34 | O=C(NC1CC1)C1CCN(Cn2nc(-c3ccccc3)oc2=O)CC1 | 15
35 | NC(=O)c1cc(NC(=O)N2CCOCC2)ccc1F | -48.8
36 | CCOC(C)c1noc(CN2CCN(Cc3ccno3)CC2)n1 (configuration not stated) | 7.24
37 | Cc1nc(C)c(C(C)NC(=O)NCCNc2cccc(F)c2C#N)s1 (configuration not stated) | -1.37
38 | Cc1ccccc1OCCN(C)Cc1noc(CC(C)C)n1 | -6.99
39 | CN(C)Cc1ccc(N2CCN(CCOCC(F)(F)F)CC2)nc1 | 1.25
40 | CCN(C(C)=O)C(c1ccc(Cl)cc1)c1ccccn1 (configuration not stated) | -4.29
41 | O=C(CCn1cncn1)NC1(c2cccc(Br)c2)CCC1 | -20.2
42 | O=C(CCc1cscn1)NS(=O)(=O)c1ccc2c(c1)CCC2 | -24.5

Row | SMILES | cytotoxicity at 10 µM [%]
43 | Cc1nn(C)c(C)c1C1COCCN1C(=O)Cc1cccc(F)c1 (configuration not stated) | -11
44 | Cc1nc(C)n(CC2CCCN2CCCc2ccccc2)n1 (configuration not stated) | -14.1
45 | CC(=O)N1CCC(n2nccc2-c2cnc(NCCO)nc2)CC1 | -1
46 | CCCN(Cc1ccccc1C)C(CC)CO (configuration not stated) | -6.08
47 | Nc1nc(N2CCCC(COc3ccc(F)cc3)C2)c2nc[nH]c2n1 (configuration not stated) | 2.11
48 | CCN(CC)CCn1ccnc1-c1cccc(C#N)c1 | -5
49 | CC(=O)N1CCC(N2CCN(Cc3ccc(C)o3)C(CCO)C2)CC1 (configuration not stated) | -3.57
50 | Cc1ccc(-n2ncc3c2CCCC3N)cc1C (configuration not stated) | -1.97
51 | Cc1noc(-c2ccc(N[C@H]3CCCCNC3=O)nc2)n1 | 0.913
52 | Cn1ncc2c(NC3CCC3)nc(-c3ccncc3)nc21 | 16.7
53 | Cc1ccc(F)c(OC2(C(=O)O)CCN(C(=O)N3CCCC3)CC2)c1 | -3.94
54 | Cc1nc[nH]c1CN(C)CC1CCCN(CCc2ccc(Cl)cc2)C1 (configuration not stated) | -15.5
55 | Cn1c(Cn2cccn2)nnc1C1CCN(Cc2cccnc2N)CC1 | -9.12
56 | CCCc1noc(CN(C)C(=O)C2COc3ccccc3C2)n1 (configuration not stated) | -7.01
57 | O=C(c1cccs1)N1CCC(Cn2nc(-c3ccco3)ccc2=O)CC1 | -2.21
58 | NC(=O)C1CCN(C(=O)CCCc2nnc(-c3ccccc3)o2)CC1 | -13.2
59 | O=C(CCCc1nc(-c2ccccc2)no1)N1CCN(CCO)CC1 | -3.54
60 | Cc1ncsc1C(=O)NC1CCN(CCCC#N)CC1 | -14.7
61 | COCc1ccc(CNCc2c(C)nn(C)c2N(C)C)cc1 | -16
62 | CC(NC(=O)CCOc1cccc(F)c1)c1nnc2n1CCC2 (configuration not stated) | -14.1
63 | Cc1n[nH]c(C2CN(Cc3nnc(C4CC4)n3C)CCO2)n1 (configuration not stated) | -16

Row | SMILES | cytotoxicity at 10 µM [%]
64 | Cc1nn(C)c(C)c1C1CCCN1C(=O)CCNc1ncccn1 (configuration not stated) | -7.37
65 | COc1ccc(C(N)c2cccc(S(C)(=O)=O)c2)cc1 (configuration not stated) | 4.69
66 | Cc1nc(CNC(C)c2ccc(OCC(=O)NC3CC3)cc2)cs1 (configuration not stated) | -2.82
67 | Cc1nn(C)c(C)c1CNCc1ccnc(N2CCOCC2)c1 | 0.626
68 | Cc1nc2sccn2c1CN(CCCN(C)C)Cc1ccco1 | -0.215
69 | Cc1cnc(N2CC[C@@H](N3CCOCC3)[C@@H]2Cc2ccncc2)nc1 | 4.47
70 | Cc1ccc(CNC(c2ccccc2)c2nccn2C)cc1 (configuration not stated) | -6.3
71 | CCCS(=O)(=O)N1CCO[C@H]2[C@H](OCc3ccccn3)CC[C@@H]21 | -9
72 | CN1CCC(c2nc3ccc(-c4cccc(F)c4)cn3n2)CC1 | 10.4
73 | O=C(CC1CC1)N[C@@H]1CN(Cc2ccncc2)C[C@@H]2CCCO[C@@H]21 | -7.96
74 | CNC(=O)[C@H]1C[C@@H]2CN(Cc3cccnc3OC)C[C@@H]2N1C(C)C | 11.5
75 | Cn1nccc1-c1ccc2nc(C3CCN(CCO)CC3)nn2c1 | -14.1
76 | Cc1cccc(CN2C(=O)CC[C@@H]3[C@H]2CCN3Cc2ccc(C)s2)n1 | 5.45
77 | CN(C)CCN1CCO[C@H]2CN(C(=O)N(C)C)C[C@H]21 | 0.657
78 | CS(=O)(=O)N1CCC2(CN(C(=O)c3cccnc3)C2)C1 | -13
79 | c1ccc(CN2C[C@H]3CCC[C@@]3(COCC3CCOCC3)C2)nc1 | 1.49
80 | Cn1cc(CN2CCc3onc(C(=O)N4CCCC4)c3C2)cn1 | -12.2
81 | O=c1c2c[nH]c(N3CCOCC3)nc-2cn1Cc1cccc(F)c1 | -2.72
82 | COCC1N(C(=O)N2CCOCC2)C2CCC1(O)CC2 (configuration not stated) | -0.791
